Assay results gathered from unrelated publications.
Each line is one published result; the experiments were not run side by side.
Target: Serine/threonine-protein kinase WNK4 (WNK4, Homo sapiens, UniProt Q96J92)

SMILES | test | setting | remaining binding [%]
O=C(NCC1CCOCC1)c1n[nH]cc1NC(=O)c1c(F)cccc1F | binding, competition with immobilised ligand | 1 µM | 86
COc1cnc(Nc2cccc(S(N)(=O)=O)c2)nc1N1CCN(c2ccccc2)C(=O)C1 | binding, competition with immobilised ligand | 1 µM | 89
O=C(c1ccc(Nc2ncc(Cl)c(-c3ccc(Cl)s3)n2)cc1)N1CCC(N2CCCC2)CC1 | binding, competition with immobilised ligand | 1 µM | 100
CN(CCCC(F)(F)F)c1nccc(-c2cnn3ncccc23)n1 | binding | 1 µM | 91
CSc1cccnc1N1CCN(Cc2nc3ccccc3[nH]2)CC1 | cell-free assay, competition with immobilised ligand | 1 µM | 91
C[C@H]1CCN(c2nccc(-c3cnn4ncccc34)n2)C1 | binding | 1 µM | 79
CCCCN(CCCC)C(=O)CN1C[C@H](c2cc(OC)c3c(c2)OCO3)[C@@H](C(=O)O)[C@@H]1CC(C)(C)CCC | cell-free assay, competition with immobilised ligand | 1 µM | 97.9
F[C@@H]1CCN(c2nccc(-c3cnn4ncccc34)n2)C1 | binding | 1 µM | 91
COc1cnc(Nc2cccc(S(N)(=O)=O)c2)nc1N1CCN(c2ccccc2)CC1 | binding, competition with immobilised ligand | 1 µM | 82
COc1cccc(CNC(=O)c2nc3scc(COCc4ccc(C(=O)O)cc4)c3c(=O)[nH]2)c1 | cell-free assay, competition with immobilised ligand | 1 µM | 100
COc1ccnn2ncc(-c3ccnc(N(C)C)n3)c12 | binding | 1 µM | 100
O=C(Nc1ccc(Oc2ccc(F)cc2)cc1)N1CCc2ncccc2[C@H]1c1ccc(F)cc1 | cell-free assay, competition with immobilised ligand | 1 µM | 85
CN(C)c1ncc(F)c(-c2cnn3ncccc23)n1 | binding | 1 µM | 91
C[C@@H](c1ccc(-n2cnc3c(N)ncnc32)cc1)N1CCc2nn(C)c(Cc3ccccc3)c2C1=O | binding, competition with immobilised ligand | 0.1 µM | 75
O=C(c1ccc(Nc2nccc(-c3cc4ccccc4s3)n2)cc1)N1CCC(N2CCCC2)CC1 | binding, competition with immobilised ligand | 1 µM | 92
N[C@H]1CCN(c2nccc(-c3cnn4ncccc34)n2)C1 | binding | 1 µM | 84
CC(=O)c1c(NS(C)(=O)=O)c2cc(-c3ccc(Cl)cc3)c(-c3ccc(Cl)cc3Cl)nc2n(C)c1=O | cell-free assay, competition with immobilised ligand | 1 µM | 96
O=C(NCCCN1CCOCC1)c1ccc(Nc2nccc(-c3cc4ccccc4s3)n2)cc1 | binding, competition with immobilised ligand | 1 µM | 71
CN(C)CC#Cc1ccc(OCCCc2sc(N3CCc4cccc(C(=O)Nc5nc6ccccc6s5)c4C3)nc2C(=O)O)c(F)c1 | cell-free assay, competition with immobilised ligand | 1 µM | 81
FC(F)(F)Oc1cccc(-c2cnc3ccc(-c4ccncc4)nn23)c1 | binding, competition with immobilised ligand | 5 µM | 100
